# Assay results as given in PMC7962621 (Cell, 2019).
# How the values were obtained:
# [1] = system: CD4 T cells from DQ8+ T1D subjects; experiment: CFSE proliferation assay with immobilized peptide/DQ8 complexes, T1D subjects; format: cell-based, human; conditions: peptide-loaded DQ8 immobilized (10 μM), 7 days, CFSElow CD4 T cells; n = 3
# How it was run: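 Freshly isolated PBMCs were washed in warm PBS and labelled with 1 μM CFSE for 1–2 min at 37 °C, then quenched with chilled medium. Thrombin-cleaved, CLIP-free DQ8 monomers (0.5 μM) were loaded with peptide (100 μM) for 72 h at 37 °C in pH 5.5 citrate phosphate buffer, then immobilized in wells. Unstimulated cells served as negative control and anti-CD3/CD28 as positive control.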
# [2] = relative to native insulin; ref Wang et al., 2018; cited from earlier work
# DQ8 = conditions: two registers placing nonacidic residues at P1 and P9; background statement; cited from earlier work
Substance,Stimulation of CD4 T cells from DQ8+ T1D subjects [1],Fold potency vs native insulin B:9–23 [2],Binding of insulin B:9–23 peptide to DQ8 (DQ8)
CARQRFWSGPLFDYW [h-Id],no significant responses,,
SHLVEALYLVCGEEG [mimotope],,100 fold,
SHLVEELYLVAGEEG [superagonist],,"about 1,000 fold",
native insulin: insulin B:9–23 peptide SHLVEALYLVCGERG,no significant responses,,binds poorly to DQ8
